Measured values taken from article PMC3184254 (Nature Chemical Biology, 2011).
Read-outs that look alike come from different tables or passages of the source.

Columns and labels:
[1] = target: MLL (Homo sapiens, UniProt Q03164); assay: BPS Bioscience assay, MLL; type: biochemical
[2] = test system: H3K9me2 at genomic loci on chr3 and chrX in MCF7 cells; assay: ChIP-chip with H3K9me2 antibody; type: cell-based, human; details: 320 nM for 14 d
[3] = test system: H3K9me2 levels in MDA-MB-231 cells; assay: H3K9me2 in-cell western, MDA-MB-231; type: cell-based, human
[4] = target: M2 (Homo sapiens, UniProt P08172); assay: M2 functional assay; type: cell-based
[5] = test system: MAGEA2 and DUB1 genes in J1 mES cells; assay: mRNA levels of G9a-regulated endogenous genes; type: cell-based, mouse; details: day 10; versus untreated or UNC0737-treated cells
[6] = test system: HSC1-EF1α-EGFP-Puromycin retrovirus in J1 mES cells; assay: Reactivation of silent EGFP retrovirus vector, flow cytometry; type: cell-based, mouse
[7] = test system: H3K9me2 levels in J1 mES cells; assay: Cellular potency; type: cell-based; details: Mus musculus, 48 h, read-out: IC50 cellular potency
[8] = target: adrenergic α1A receptor (Rattus norvegicus, UniProt P43140); assay: Ricerca Selectivity Panel, adrenergic α1A; type: binding
[9] = test system: panel of 24 kinases; assay: Kinase selectivity panel; type: biochemical; details: at 1 μM; 24 kinases
[10] = target: EZH2 (Homo sapiens, UniProt Q15910); assay: BPS Bioscience assay, EZH2; type: biochemical
[11] = target: muscarinic M2 receptor (Homo sapiens, UniProt P08172); assay: Ricerca Selectivity Panel, muscarinic M2; type: binding
[12] = target: M1 (Homo sapiens, UniProt P11229); assay: M1 functional assay; type: cell-based
[13] = test system: MDA-MB-231 cells; assay: MTT assay, MDA-MB-231; type: cell-based, human; details: Homo sapiens, MDA-MB-231, read-out: EC50 cellular toxicity (MTT)
[14] = test system: J1 mES cells; assay: SSEA1 pluripotency marker immunostaining, flow cytometry; type: cell-based, mouse; details: 100 nM
[15] = target: SUV39H1 (Homo sapiens, UniProt O43463); assay: BPS Bioscience assay, SUV39H1; type: biochemical
[16] = target: T1, G9a (Homo sapiens, UniProt Q96KQ7); assay: Endoproteinase-coupled microfluidic capillary electrophoresis; type: biochemical
T1 sequence (Q96KQ7 1-1210): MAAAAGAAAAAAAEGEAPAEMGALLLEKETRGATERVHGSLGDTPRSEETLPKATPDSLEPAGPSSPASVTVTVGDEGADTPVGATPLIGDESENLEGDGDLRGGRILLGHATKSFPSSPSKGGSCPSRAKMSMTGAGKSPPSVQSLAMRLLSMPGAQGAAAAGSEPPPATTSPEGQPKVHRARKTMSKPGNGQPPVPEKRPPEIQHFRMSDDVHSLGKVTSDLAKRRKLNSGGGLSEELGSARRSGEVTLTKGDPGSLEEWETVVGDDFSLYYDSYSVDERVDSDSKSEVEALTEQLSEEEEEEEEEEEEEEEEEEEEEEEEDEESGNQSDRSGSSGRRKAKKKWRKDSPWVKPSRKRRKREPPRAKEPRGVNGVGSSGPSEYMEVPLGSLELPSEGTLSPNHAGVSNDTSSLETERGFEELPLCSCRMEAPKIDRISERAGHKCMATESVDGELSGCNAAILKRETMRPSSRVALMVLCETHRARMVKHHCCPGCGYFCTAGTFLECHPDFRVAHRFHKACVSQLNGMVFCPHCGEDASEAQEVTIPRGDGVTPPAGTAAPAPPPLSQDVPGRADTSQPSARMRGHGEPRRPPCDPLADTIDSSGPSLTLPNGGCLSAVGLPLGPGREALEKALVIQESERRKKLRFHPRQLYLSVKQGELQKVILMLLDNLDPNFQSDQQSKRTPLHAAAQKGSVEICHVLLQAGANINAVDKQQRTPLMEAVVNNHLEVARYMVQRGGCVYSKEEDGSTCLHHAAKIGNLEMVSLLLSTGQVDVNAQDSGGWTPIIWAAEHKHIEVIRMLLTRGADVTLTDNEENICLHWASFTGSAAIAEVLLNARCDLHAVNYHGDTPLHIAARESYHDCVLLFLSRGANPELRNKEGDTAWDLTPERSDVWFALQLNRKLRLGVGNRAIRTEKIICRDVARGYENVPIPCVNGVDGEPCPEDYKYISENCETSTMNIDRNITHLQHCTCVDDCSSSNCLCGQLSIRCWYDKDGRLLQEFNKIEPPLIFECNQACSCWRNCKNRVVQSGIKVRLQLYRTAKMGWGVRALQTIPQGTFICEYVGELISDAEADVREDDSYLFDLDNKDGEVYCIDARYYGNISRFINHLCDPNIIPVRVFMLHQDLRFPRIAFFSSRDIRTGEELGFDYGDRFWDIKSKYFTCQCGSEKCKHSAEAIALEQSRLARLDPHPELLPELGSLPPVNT

[17] = test system: MCF7 cells; assay: Clonogenicity assay, MCF7; type: cell-based, human
[18] = test system: H3K9me2 levels in 22RV1 cells; assay: H3K9me2 in-cell western, 22RV1; type: cell-based; details: Homo sapiens, 22Rv1, read-out: IC50 for reduction of H3K9me2 levels
[19] = test system: retrovirus long terminal repeat and MAGEA2 promoter in mES cells; assay: Bisulfite sequencing DNA methylation in mES cells; type: cell-based, mouse; details: after 10 d of treatment
Procedure, shortened: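 J1 mouse ES cells were grown on 0.1% gelatin in DMEM with 15% ES-qualified FBS, 4 mM L-glutamine, 0.1 mM nonessential amino acids, 1 mM pyruvate, 0.55 mM 2-mercaptoethanol and LIF. They carried a silenced HSC1 retroviral EGFP-puromycin reporter driven by the EF1a promoter.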

[20] = target: M4 (Homo sapiens, UniProt P08173); assay: M4 functional assay; type: cell-based
[21] = target: T1, G9a; assay: G9a fluorescence-polarization peptide displacement assay; type: binding
[22] = assay results from BPS Bioscience

EZH2, sequence (Q15910 whole entry, species assumed): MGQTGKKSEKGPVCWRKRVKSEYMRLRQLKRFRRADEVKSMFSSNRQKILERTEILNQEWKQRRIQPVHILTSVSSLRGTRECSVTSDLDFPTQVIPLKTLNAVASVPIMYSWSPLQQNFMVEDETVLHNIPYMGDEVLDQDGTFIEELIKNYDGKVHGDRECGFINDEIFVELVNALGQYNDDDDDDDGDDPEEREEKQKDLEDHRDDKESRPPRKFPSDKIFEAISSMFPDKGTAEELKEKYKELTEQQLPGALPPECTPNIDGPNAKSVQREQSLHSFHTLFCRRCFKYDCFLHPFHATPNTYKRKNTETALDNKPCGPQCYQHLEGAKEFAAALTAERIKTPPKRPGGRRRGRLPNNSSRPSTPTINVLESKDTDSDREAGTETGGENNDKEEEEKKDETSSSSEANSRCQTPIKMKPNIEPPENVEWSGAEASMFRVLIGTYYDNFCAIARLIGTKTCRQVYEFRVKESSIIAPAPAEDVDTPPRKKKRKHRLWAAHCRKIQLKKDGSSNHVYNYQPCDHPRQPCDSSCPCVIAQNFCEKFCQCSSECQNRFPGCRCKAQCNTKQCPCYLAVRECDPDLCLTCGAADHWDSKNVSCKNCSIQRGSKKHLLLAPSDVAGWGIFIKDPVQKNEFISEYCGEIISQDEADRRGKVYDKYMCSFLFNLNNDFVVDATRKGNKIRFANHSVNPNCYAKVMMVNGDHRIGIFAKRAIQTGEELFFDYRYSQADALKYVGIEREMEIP
EZH2, sequence (O75530 whole entry partner, species assumed): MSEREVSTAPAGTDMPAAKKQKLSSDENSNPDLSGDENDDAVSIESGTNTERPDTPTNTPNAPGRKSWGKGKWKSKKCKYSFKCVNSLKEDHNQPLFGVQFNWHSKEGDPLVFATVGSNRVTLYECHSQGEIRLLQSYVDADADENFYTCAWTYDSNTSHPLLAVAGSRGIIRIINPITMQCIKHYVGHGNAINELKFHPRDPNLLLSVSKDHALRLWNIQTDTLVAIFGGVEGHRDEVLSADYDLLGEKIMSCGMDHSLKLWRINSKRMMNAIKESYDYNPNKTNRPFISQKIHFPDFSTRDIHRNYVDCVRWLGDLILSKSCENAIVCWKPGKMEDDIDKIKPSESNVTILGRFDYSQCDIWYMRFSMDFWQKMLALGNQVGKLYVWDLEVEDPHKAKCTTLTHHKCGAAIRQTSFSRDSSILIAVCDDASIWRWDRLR
EZH2, sequence (Q15022 whole entry partner, species assumed): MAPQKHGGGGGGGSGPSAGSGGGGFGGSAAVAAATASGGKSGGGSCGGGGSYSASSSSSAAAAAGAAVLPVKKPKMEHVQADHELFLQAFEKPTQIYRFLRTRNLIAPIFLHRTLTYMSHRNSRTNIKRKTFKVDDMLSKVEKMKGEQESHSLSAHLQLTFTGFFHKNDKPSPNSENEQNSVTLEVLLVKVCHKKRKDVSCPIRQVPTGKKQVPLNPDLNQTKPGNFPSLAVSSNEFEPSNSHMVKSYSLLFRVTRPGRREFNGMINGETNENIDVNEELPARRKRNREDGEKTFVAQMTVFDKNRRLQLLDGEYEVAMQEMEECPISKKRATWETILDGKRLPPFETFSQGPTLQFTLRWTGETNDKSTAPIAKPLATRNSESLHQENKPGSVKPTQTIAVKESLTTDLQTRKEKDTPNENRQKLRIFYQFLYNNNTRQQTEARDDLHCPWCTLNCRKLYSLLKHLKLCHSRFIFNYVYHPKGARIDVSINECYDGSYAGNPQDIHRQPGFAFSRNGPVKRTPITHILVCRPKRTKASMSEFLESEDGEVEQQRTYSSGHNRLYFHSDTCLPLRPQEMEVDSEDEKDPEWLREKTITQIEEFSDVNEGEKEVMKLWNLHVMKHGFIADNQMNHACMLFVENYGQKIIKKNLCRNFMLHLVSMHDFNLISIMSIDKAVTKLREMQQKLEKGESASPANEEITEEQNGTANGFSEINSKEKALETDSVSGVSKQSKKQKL
EZH2, sequence (Q09028 whole entry partner, species assumed): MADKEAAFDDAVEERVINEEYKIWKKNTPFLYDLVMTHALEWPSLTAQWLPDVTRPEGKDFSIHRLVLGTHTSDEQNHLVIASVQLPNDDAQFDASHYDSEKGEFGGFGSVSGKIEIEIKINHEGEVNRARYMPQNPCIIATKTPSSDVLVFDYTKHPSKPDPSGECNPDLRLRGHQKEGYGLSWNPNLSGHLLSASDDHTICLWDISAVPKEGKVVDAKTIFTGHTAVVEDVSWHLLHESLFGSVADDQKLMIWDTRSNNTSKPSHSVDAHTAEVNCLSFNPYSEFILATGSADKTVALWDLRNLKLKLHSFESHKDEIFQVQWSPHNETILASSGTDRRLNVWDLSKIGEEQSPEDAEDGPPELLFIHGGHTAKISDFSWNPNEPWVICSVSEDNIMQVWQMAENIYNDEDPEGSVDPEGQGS
EZH2, sequence (Q6ZN18 whole entry partner, species assumed): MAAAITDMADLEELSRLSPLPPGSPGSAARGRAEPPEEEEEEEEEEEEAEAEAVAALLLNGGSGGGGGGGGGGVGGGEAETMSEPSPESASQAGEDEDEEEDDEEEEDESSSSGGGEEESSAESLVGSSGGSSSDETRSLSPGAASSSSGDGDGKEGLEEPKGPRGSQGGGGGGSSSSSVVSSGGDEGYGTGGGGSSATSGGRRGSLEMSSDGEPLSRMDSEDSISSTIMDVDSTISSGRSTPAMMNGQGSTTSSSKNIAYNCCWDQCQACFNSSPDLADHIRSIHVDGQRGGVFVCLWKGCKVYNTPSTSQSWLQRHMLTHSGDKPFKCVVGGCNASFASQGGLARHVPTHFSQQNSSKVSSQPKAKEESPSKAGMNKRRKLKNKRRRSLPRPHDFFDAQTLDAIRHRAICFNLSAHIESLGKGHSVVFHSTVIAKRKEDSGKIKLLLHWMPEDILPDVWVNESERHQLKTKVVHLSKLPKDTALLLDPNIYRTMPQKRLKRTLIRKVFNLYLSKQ
SUV39H1, sequence (O43463 whole entry, species assumed): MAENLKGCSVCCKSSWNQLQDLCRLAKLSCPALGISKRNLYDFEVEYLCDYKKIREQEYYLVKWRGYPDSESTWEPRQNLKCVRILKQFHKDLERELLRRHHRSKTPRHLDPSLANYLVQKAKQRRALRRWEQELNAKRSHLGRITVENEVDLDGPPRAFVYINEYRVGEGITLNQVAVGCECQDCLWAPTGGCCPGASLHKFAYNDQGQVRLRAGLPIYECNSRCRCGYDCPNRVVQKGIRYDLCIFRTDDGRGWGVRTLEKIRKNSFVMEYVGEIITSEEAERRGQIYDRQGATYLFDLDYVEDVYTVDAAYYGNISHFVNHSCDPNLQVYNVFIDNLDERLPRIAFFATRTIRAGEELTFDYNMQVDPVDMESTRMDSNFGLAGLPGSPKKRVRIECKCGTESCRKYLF
adrenergic α1A receptor, sequence (P43140 whole entry): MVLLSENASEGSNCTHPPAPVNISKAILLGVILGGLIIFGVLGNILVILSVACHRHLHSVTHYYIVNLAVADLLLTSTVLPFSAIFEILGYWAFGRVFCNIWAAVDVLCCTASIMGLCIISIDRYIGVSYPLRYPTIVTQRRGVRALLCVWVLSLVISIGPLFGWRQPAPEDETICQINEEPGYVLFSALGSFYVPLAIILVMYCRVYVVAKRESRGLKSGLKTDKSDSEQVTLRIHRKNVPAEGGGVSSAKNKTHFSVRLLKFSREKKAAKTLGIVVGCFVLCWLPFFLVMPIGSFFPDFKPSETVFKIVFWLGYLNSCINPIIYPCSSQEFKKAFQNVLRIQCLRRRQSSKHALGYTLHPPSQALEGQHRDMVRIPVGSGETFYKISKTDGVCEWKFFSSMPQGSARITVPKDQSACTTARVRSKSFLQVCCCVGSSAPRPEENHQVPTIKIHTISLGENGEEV
M1, sequence (P11229 whole entry): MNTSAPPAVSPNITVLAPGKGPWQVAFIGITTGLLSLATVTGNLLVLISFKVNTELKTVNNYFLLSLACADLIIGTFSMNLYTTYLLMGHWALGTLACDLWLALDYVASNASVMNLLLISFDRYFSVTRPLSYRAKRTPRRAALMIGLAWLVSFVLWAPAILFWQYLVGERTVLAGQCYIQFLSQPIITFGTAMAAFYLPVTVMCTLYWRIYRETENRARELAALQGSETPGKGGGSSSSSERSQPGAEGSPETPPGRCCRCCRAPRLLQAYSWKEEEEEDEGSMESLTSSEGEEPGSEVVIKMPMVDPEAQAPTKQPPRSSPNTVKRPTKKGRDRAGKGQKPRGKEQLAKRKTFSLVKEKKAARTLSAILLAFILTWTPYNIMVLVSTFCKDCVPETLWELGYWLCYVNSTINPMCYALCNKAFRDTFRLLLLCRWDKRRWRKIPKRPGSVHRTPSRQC
M4, sequence (P08173 whole entry): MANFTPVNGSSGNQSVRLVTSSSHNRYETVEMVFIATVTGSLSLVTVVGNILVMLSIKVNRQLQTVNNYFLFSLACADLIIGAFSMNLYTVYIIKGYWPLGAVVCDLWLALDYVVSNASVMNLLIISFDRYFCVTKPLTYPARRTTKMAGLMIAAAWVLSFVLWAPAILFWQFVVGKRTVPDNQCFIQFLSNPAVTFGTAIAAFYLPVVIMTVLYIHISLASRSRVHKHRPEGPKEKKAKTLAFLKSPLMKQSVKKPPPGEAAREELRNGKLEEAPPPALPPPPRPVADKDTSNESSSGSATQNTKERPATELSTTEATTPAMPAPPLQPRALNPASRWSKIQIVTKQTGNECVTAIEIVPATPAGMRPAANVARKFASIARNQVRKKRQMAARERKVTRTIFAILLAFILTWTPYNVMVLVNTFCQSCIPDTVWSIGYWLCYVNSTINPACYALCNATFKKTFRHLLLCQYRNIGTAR

**Q.** Which results are given for COc1cc2c(NC3CCN(C(C)C)CC3)nc(C3CCCCC3)nc2cc1OCCCN1CCCC1 [UNC0638]?
**A.** IC50 [1]: > 10000 nM; IC50 [1, 22]: inactive; genomic regions containing H3K9me2 on chr3 and chrX [2]: significantly fewer genomic regions containing H3K9me2; IC90 ([3]; Homo sapiens, MDA-MB-231, read-out: IC90 for reduction of H3K9me2 levels): 250 nM; cellular H3K9me2 levels after 4 d ([3]; MDA-MB-231 cells, 250 or 500 nM): equal or very close to those of G9a and GLP knockdown cells; IC50 ([3]; read-out: IC50 for reduction of H3K9me2 levels, MDA-MB-231 cells, 48 h exposure, in-cell western): 80 nM; IC50 [4]: 480 ± 10 nM; expression of DUB1 and MAGEA2 genes [5]: more highly expressed; EGFP+ cells, maximal level ([6]; day 10, UNC0638 100, 250 or 500 nM, untreated 36%): 63%; EGFP+ cells ([6]; day 12): 75%; IC50 [7]: 138 nM; inhibition at 1 µM [8]: 90%; inhibition [9]: < 10%; IC50 [10]: > 10000 nM; IC50 [10, 22]: inactive; inhibition at 1 µM [11]: 64%; IC50 [12]: > 10000 nM; EC50 [13]: 11000 nM; SSEA1+ cells [14]: 97%; IC50 [15]: > 10000 nM; IC50 [15, 22]: inactive; mechanism of action versus peptide substrate ([16]; Km of the peptide increased linearly with UNC0638 concentration): competitive with the peptide substrate; mechanism of action versus cofactor SAM ([16]; apparent Km of SAM remained constant): noncompetitive with cofactor SAM; clonogenicity [17]: marked concentration-dependent reduction of clonogenicity; IC50 [18]: 48 nM; DNA methylation of retrovirus LTR and MAGEA2 promoter [19]: induced DNA hypomethylation in a concentration-dependent manner; IC50 [20]: > 10000 nM; displacement of fluorescein-labeled 15-mer H3 peptide (residues 1–15) [21]: high efficiency
